The values that follow come from ChEMBL document CHEMBL4354800, “Amphiphilic nebramine-based hybrids Rescue legacy antibiotics from intrinsic resistance in multidrug-resistant Gram-negative bacilli” (Eur J Med Chem, 2019).

Assay [1] concerns Pseudomonas aeruginosa. Briefly: Potentiation of ciprofloxacin-induced antibacterial activity against MDR/XDR Pseudomonas aeruginosa isolate PA262-101856 harboring GyrA T83I mutant assessed as fold reduction in ciprofloxacin MIC at 7.5 uM incubated for 18 hrs by broth microdilution method. In kind it is functional. Background: In broth dilution the organism is exposed to a series of concentrations in liquid medium.

Assay [2] relates to Pseudomonas aeruginosa. Briefly: Potentiation of ciprofloxacin-induced antibacterial activity against MDR/XDR Pseudomonas aeruginosa isolate 91433 devoid of GyrA T83I mutant assessed as fold reduction in ciprofloxacin MIC at 7.5 uM incubated for 18 hrs by broth microdilution method. In kind it is functional.
Assay [3] relates to Pseudomonas aeruginosa. As to the kind of experiment: Potentiation of minocycline-induced antibacterial activity against MDR/XDR Pseudomonas aeruginosa isolate PA264-104354 harboring GyrA T83I mutant assessed as fold reduction in minocycline MIC at 7.5 uM incubated for 18 hrs by broth microdilution method. In kind it is functional.
Assay [4] deals with Pseudomonas aeruginosa. Briefly: Potentiation of rifampicin-induced antibacterial activity against MDR/XDR Pseudomonas aeruginosa isolate 101885 harboring GyrA T83I mutant assessed as fold reduction in rifampicin MIC at 7.5 uM incubated for 18 hrs by broth microdilution method. In kind it is functional. A digest of the protocol: (§1)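 CLSI broth microdilution. Overnight cultures were set to 0.5 McFarland in saline, diluted 1:50 in Mueller-Hinton broth to a final 5 × 10^5 CFU/mL, and incubated 18 h at 37 °C against 2-fold antibiotic dilutions. A fixed adjuvant level was present throughout. MIC = lowest concentration with no visible turbidity, confirmed at 590 nm. Potentiation = fold drop in antibiotic MIC versus antibiotic alone.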

Assay [5] concerns Pseudomonas aeruginosa. As to the kind of experiment: Potentiation of minocycline-induced antimicrobial activity against MDR/XDR Pseudomonas aeruginosa isolate 100036 harboring GyrA Thr83Ile mutant assessed as minocycline MIC50 incubated for 18 hrs by broth microdilution method (reference value: 16 microg/ml). In kind it is functional. As to conditions: isolate 100036, 18 h.
Assay [6] has as its system Acinetobacter baumannii. Briefly: Antimicrobial activity against multidrug-resistant Acinetobacter baumannii AB030 incubated for 18 hrs by broth dilution method. As to conditions: AB030, 18 h. In kind it is functional. Summed up:
(§2)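 Broth microdilution per CLSI: overnight cultures set to 0.5 McFarland in saline, diluted 1:50 in Mueller-Hinton broth to a final 5 × 10^5 CFU/mL, added to 2-fold serial dilutions, incubated 18 h at 37 °C; MIC is the lowest concentration without visible turbidity, confirmed at 590 nm.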

For assay [7], the system named is Acinetobacter baumannii. Briefly: Synergistic antibacterial activity against multidrug-resistant Acinetobacter baumannii AB030 assessed as fractional inhibitory concentration index in presence of rifampicin incubated for 18 hrs by broth dilution method. In kind it is functional.
The subject of assay [8] is Enterobacter cloacae. As to the kind of experiment: Potentiation of minocycline-induced antibacterial activity against Enterobacter cloacae 117029 assessed as fold reduction in minocycline MIC at 7.5 uM incubated for 18 hrs by broth dilution method. In kind it is functional. Summed up:
(§3)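 Antibiotic MIC determined by CLSI broth microdilution (MHB, 5 × 10^5 CFU/mL, 18 h, 37 °C), once alone and once with a fixed concentration of the adjuvant. Potentiation is the ratio of the antibiotic MIC alone to its MIC in the presence of the adjuvant.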

The test system of assay [9] is Pseudomonas aeruginosa. Briefly: Potentiation of rifampicin-induced antimicrobial activity against MDR/XDR Pseudomonas aeruginosa isolate 101243 devoid of GyrA Thr83Ile mutant assessed as rifampicin MIC80 incubated for 18 hrs by broth microdilution method (reference value: 16 microg/ml). In kind it is functional. To be noted: isolate 101243, 18 h.
The test system of assay [10] is Acinetobacter baumannii. As to the kind of experiment: Antimicrobial activity against multidrug-resistant Acinetobacter baumannii AB110193 incubated for 18 hrs by broth dilution method. In kind it is functional. As to conditions: AB110193, 18 h. Summed up: as §2
Assay [11] deals with Escherichia coli. As to the kind of experiment: Antimicrobial activity against Escherichia coli ATCC 25922 incubated for 18 hrs by broth dilution method. In kind it is functional. To be noted: ATCC 25922, 18 h. A digest of the protocol: (§4)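 CLSI broth microdilution. Overnight cultures were adjusted to 0.5 McFarland in saline, diluted 1:50 in Mueller-Hinton broth, and inoculated at a final 5 × 10^5 CFU/mL. Compounds were tested as 2-fold serial dilutions and incubated 18 h at 37 °C. MIC was the lowest concentration with no visible turbidity, confirmed by absorbance at 590 nm.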

Assay [12] has as its system Escherichia coli. As to the kind of experiment: Antimicrobial activity against Escherichia coli 107115 incubated for 18 hrs by broth dilution method. In kind it is functional. As to conditions: Escherichia coli, 107115, 18 h. Summed up:
as §2

For assay [13], the system named is Klebsiella pneumoniae. As to the kind of experiment: Antimicrobial activity against Klebsiella pneumoniae 113254 incubated for 18 hrs by broth dilution method. In kind it is functional. To be noted: Klebsiella pneumoniae, 113254, 18 h. A digest of the protocol:
as §4

The subject of assay [14] is Escherichia coli. Briefly: Synergistic antibacterial activity against Escherichia coli 107115 assessed as fractional inhibitory concentration index in presence of rifampicin incubated for 18 hrs by broth dilution method. In kind it is functional. A digest of the protocol: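 Checkerboard titration of the adjuvant against the antibiotic, run under the CLSI microdilution conditions (MHB, 5 × 10^5 CFU/mL, 18 h, 37 °C). Each agent's FIC is its MIC in combination divided by its MIC alone; FICI is the sum of the two FICs. FICI ≤0.5 was read as synergy, >0.5–4.0 as no interaction, and >4.0 as antagonism.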

In assay [15] the test system is Klebsiella pneumoniae. As to the kind of experiment: Potentiation of minocycline-induced antibacterial activity against Klebsiella pneumoniae 113254 assessed as fold reduction in minocycline MIC at 4.1 uM incubated for 18 hrs by broth dilution method. In kind it is functional. A digest of the protocol: as §3
In assay [16] the test system is Pseudomonas aeruginosa. Briefly: Antimicrobial activity against XDR Pseudomonas aeruginosa isolate PA264 infected in Galleria mellonella larvae assessed as survival rate at 75 mg/kg co-administered with 75 mg/kg rifampicin at 2 hrs post-inoculation measured after 18 hrs relative to control. In kind it is functional. A digest of the protocol:
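G. mellonella larvae were injected with ~5 CFU of P. aeruginosa PA264 (10 µL of 5 × 10^2 CFU/mL in PBS) and held 2 h at 37 °C. A single 10 µL injection followed: monotherapy or rifampicin + compound (25+25, 50+50 or 75+75 mg/kg), with PBS as control. Larvae kept at 37 °C were scored every 6 h to 24 h; dead = no response to touch. n = 30 (two runs of 15); Kaplan-Meier.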

In assay [17] the test system is Pseudomonas aeruginosa. As to the kind of experiment: Antimicrobial activity against XDR Pseudomonas aeruginosa isolate PA264 infected in Galleria mellonella larvae assessed as increase in survival rate co-administered with rifampicin at 2 hrs post-inoculation measured every 6 hrs for upto 24 hrs. In kind it is functional, organism-based. A digest of the protocol:
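G. mellonella larvae each received an injection of about 5 CFU of PA264 (culture adjusted to 0.5 McFarland, then diluted in PBS to 5 × 10^2 CFU/mL) and were held 2 h at 37 °C. A single injection followed: rifampicin plus adjuvant at 25+25, 50+50 or 75+75 mg/kg, or PBS. Larvae were kept at 37 °C and scored every 6 h up to 24 h; no response to touch counted as dead. Total n=30 per group; Kaplan-Meier analysis.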

The test system of assay [18] is Pseudomonas aeruginosa. As to the kind of experiment: Potentiation of moxifloxacin-induced antibacterial activity against MDR/XDR Pseudomonas aeruginosa isolate 91433 devoid of GyrA T83I mutant assessed as fold reduction in moxifloxacin MIC at 9 uM incubated for 18 hrs by broth microdilution method. In kind it is functional. Summed up: as §1
Assay [19] concerns Pseudomonas aeruginosa. Briefly: Potentiation of moxifloxacin-induced antibacterial activity against MDR/XDR Pseudomonas aeruginosa isolate 101243 devoid of GyrA T83I mutant assessed as fold reduction in moxifloxacin MIC at 9 uM incubated for 18 hrs by broth microdilution method. In kind it is functional. Summed up:
as §1

Assay [20] deals with Pseudomonas aeruginosa. As to the kind of experiment: Potentiation of rifampicin-induced antibacterial activity against wild type Pseudomonas aeruginosa PAO1 assessed as fold reduction in rifampicin MIC at 9 uM incubated for 18 hrs by broth microdilution method. In kind it is functional. A digest of the protocol:
as §1

A word on the MIC50: it is the lowest concentration that inhibits either 50% of growth or 50% of the strains tested, depending on the study. The term MIC denotes the lowest concentration found to suppress growth. The low end stands for greater potency, the high end for weaker potency. The MIC80 is the lowest concentration that inhibits either 80% of growth or 80% of the strains tested, depending on the study.

Structures are written as SMILES.

For the molecule `COc1c(N2C[C@@H]3CCCN(CCCCCCCCCCCCO[C@@H]4[C@@H](O)[C@H](N)C[C@H](N)[C@H]4O[C@H]4O[C@H](CN)[C@@H](O)C[C@H]4N)[C@@H]3C2)c(F)cc2c(=O)c(C(=O)O)cn(C3CC3)c12.Cl.Cl.Cl.Cl.Cl`, the “fold change (FC)” value came out at 4 in assay [1]; 16 in assay [2]; 64 in assay [3]; 128 in assay [4]; 16 in [8]. The MIC50 in assay [5] worked out at 0.5 µg/mL. Moreover, in assay [6], the MIC is over 16 µg/mL. In assay [7], the “fractional inhibitory concentration index (FICI)” value is 0.031 - 0.281. Also, in assay [9], the MIC80 was determined as 0.13 µg/mL.
Take `Cl.Cl.Cl.Cl.Cl.NC[C@H]1O[C@H](O[C@H]2[C@H](OCCCCCCCCCCCCN3CCN(c4cc5c(cc4F)c(=O)c(C(=O)O)cn5C4CC4)CC3)[C@@H](O)[C@H](N)C[C@@H]2N)[C@H](N)C[C@@H]1O`: the MIC is over 128 µg/mL in [10], 8 µg/mL in assay [11], 32 µg/mL in assay [12] and 128 µg/mL in [13]. The “fractional inhibitory concentration index (FICI)” value in assay [14] is 0.015 - 0.02. Besides, the “fold change (FC)” value in assay [15] is 2. Further, the survival at 75 mg/kg in [16] is 87%. The Activity entry in assay [17] was “Dose-dependent effect”.
For `Cl.Cl.Cl.Cl.Cl.Cl.NC[C@H]1O[C@H](O[C@H]2[C@H](OCCCCCCCCCCN3CCN(Cc4cccc5ccccc45)CC3)[C@@H](O)[C@H](N)C[C@@H]2N)[C@H](N)C[C@@H]1O`, the results for the “fold change (FC)” value in assay [18], in assay [19] and in assay [20] were 8, 8 and 256, respectively.
